Legend:
Cavia porcellus [1] = organism: Cavia porcellus; assay: Functional antagonism was obtained by the ability of compound to inhibit stimulation of [35S]GTP gamma S binding produced by selective agonists U69,593 in guinea pig caudate membranes
[2] = biological target: Opioid receptors; mu & kappa (Homo sapiens) (UniProt P41145+P35372); assay: Selectivity of compound for mu opioid receptor to that of kappa opioid receptor; format: protein assay
Cavia porcellus [3] = organism: Cavia porcellus; assay: Functional antagonism was obtained by the ability of compound to inhibit stimulation of [35S]GTP gamma S binding produced by selective agonists SNC-80 in guinea pig caudate membranes
Cavia porcellus [4] = organism: Cavia porcellus; assay: Functional antagonism was obtained by the ability of compound to inhibit stimulation of [35S]GTP gamma S binding produced by selective agonists DAMGO in guinea pig caudate membranes
[5] = biological target: Opioid receptors; delta & kappa (Homo sapiens) (UniProt P41145+P41143); assay: Selectivity of compound for delta opioid receptor to that of kappa opioid receptor; format: protein assay
[6] = biological target: Kappa-type opioid receptor (Cavia porcellus, UniProt P41144); assay: Binding affinity of compound for Opioid receptor kappa 1 was determined using [3H]U-69593 as radioligand from guinea pig caudate
Summary of the method: (§1)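 Competitive binding assays. Mu and delta receptors came from rat brain membranes. Kappa receptors came from guinea pig caudate membranes.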

[7] = biological target: Delta-type opioid receptor (Rattus norvegicus, UniProt P33533); assay: Binding affinity of compound for opioid receptor delta 1 was determined using [3H]DADLE as radioligand from rat brain tissue
Summary of the method: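 Competitive binding assays. Mu and delta receptors came from rat brain membranes. Kappa receptors came from guinea pig caudate membranes. Test compounds displaced the receptor-selective radioligand.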

Mu-type opioid receptor = Mu-type opioid receptor (Rattus norvegicus, UniProt P33535); assay: Binding affinity of compound for Opioid receptor mu 1 was determined using [3H]DAMGO as radioligand from rat brain tissue; summary of the method: as §1
Sequence of Mu-type opioid receptor (P33535 whole entry): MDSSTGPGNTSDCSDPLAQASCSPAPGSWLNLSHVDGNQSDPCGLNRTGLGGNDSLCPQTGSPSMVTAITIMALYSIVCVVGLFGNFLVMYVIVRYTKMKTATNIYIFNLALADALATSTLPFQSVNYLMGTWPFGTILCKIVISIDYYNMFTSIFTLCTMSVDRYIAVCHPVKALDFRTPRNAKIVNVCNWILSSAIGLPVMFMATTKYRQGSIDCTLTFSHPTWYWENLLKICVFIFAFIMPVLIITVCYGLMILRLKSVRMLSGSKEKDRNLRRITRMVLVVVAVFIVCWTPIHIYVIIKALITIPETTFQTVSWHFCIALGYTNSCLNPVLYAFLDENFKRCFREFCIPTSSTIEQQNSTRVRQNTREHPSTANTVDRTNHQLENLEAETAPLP

Sequence of Opioid receptors; delta & kappa (Homo sapiens) (P41143 whole entry, looked up): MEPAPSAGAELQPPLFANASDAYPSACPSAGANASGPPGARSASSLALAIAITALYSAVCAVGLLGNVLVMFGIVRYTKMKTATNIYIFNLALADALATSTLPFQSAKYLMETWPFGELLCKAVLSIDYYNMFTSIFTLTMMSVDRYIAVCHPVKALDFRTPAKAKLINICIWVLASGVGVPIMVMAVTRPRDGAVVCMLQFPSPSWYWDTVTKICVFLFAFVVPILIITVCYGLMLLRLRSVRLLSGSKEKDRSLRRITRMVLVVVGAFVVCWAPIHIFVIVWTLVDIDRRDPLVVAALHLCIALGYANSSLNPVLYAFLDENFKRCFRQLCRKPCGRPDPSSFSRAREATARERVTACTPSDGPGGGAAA
Sequence of Opioid receptors; delta & kappa (Homo sapiens) (P41145 whole entry, looked up): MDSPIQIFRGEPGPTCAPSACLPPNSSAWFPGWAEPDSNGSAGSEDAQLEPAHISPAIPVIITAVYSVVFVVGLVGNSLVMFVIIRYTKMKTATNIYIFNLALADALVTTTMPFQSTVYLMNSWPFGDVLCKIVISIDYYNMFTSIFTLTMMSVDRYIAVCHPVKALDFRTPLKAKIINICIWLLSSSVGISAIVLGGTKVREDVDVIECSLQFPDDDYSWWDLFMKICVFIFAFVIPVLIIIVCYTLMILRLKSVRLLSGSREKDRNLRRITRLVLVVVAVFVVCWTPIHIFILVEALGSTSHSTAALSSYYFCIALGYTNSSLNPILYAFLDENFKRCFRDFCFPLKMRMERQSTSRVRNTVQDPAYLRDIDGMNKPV
Sequence of Opioid receptors; mu & kappa (Homo sapiens) (P35372 whole entry, looked up): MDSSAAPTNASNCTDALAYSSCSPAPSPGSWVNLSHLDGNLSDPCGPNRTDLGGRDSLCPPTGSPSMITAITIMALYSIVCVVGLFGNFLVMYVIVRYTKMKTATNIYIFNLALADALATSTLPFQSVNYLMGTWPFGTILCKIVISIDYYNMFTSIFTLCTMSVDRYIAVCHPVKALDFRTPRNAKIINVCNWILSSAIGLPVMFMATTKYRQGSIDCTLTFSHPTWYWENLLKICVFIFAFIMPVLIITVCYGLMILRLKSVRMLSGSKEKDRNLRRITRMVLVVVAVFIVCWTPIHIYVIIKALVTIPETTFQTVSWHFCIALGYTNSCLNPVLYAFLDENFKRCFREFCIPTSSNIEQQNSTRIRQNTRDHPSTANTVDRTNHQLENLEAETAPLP
Sequence of Opioid receptors; mu & kappa (Homo sapiens) (P41145 whole entry, looked up): as the sequence (P41145 whole entry, looked up) above
Sequence of Kappa-type opioid receptor (P41144 whole entry): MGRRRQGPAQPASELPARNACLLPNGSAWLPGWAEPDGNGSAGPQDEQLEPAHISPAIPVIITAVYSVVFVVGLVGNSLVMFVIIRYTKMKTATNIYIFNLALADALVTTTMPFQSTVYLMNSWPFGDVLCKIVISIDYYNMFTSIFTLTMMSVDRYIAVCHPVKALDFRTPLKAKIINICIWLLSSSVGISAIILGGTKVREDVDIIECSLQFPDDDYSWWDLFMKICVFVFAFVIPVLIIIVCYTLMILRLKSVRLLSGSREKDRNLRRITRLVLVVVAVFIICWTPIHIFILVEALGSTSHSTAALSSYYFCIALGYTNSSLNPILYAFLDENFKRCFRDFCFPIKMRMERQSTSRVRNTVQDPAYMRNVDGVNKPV
Sequence of Delta-type opioid receptor (P33533 whole entry): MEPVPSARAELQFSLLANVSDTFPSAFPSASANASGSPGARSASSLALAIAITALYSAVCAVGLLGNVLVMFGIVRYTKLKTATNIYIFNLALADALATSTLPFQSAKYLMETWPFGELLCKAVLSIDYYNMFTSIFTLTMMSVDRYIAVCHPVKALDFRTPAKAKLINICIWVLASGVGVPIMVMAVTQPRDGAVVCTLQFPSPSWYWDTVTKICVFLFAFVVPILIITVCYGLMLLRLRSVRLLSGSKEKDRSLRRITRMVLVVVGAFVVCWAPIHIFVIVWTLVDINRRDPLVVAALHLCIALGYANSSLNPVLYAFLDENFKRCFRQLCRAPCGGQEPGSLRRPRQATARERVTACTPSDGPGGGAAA

SMILES	Ki (Cavia porcellus [1]) [nM]	Selectivity [2]	Ki (Cavia porcellus [3]) [nM]	Ki (Cavia porcellus [4]) [nM]	Selectivity [5]	Ki [6] [nM]	Ki [7] [nM]	Ki (Mu-type opioid receptor) [nM]
CC(C)[C@@H](CN1CC[C@@](C)(c2cccc(O)c2)[C@@H](C)C1)NC(=O)[C@H]1Cc2ccc(O)cc2CN1 [JDTIC]	0.02	12	> 300	2.16	940			
Oc1ccc2c3c1O[C@H]1c4[nH]c5c(c4C[C@@]4(O)[C@@H](C2)N(CC2CC2)CC[C@]314)C[C@@]1(O)[C@H]2Cc3ccc(O)c4c3[C@@]1(CCN2CC1CC1)[C@H]5O4 [NORBINALTORPHIMINE]						1.33	111	
Oc1ccc2c3c1O[C@H]1c4[nH]c5c(c4C[C@@]4(O)[C@@H](C2)N(CC2CC2)CC[C@]314)C[C@@]1(O)[C@H]2Cc3ccc(O)c4c3[C@@]1(CCN2CC1CC1)[C@H]5O4 (relative stereo) [NORBINALTORPHIMINE]	0.038			16.7				
CC(C)[C@@H](CN1CC[C@@](C)(c2cccc(O)c2)[C@@H](C)C1)NC(=O)CCc1ccc(O)cc1	4.7	45	450	7.25	> 885			
CC(C)[C@@H](CN1CC[C@@](C)(c2cccc(O)c2)[C@@H](C)C1)NC(=O)[C@H]1Cc2ccccc2CN1	11.5	369	213	68.6	> 2330			
CC(C)[C@@H](CN1CC[C@@](C)(c2cccc(O)c2)[C@@H](C)C1)NC(=O)CCc1ccccc1		2			11	446	> 5050	946
